The subject of data set [1] is RG2 cells. The data set is described as follows: MTT cytotoxicity assay in wild-type cells. In kind it is cell-based, Rat. The gist of the method: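 Non-transduced rat glioma RG2 cells were grown in DMEM with 10% FBS and 1% penicillin/streptomycin at 37 °C under 5% CO2, then seeded at 1.5 × 10^3 cells/well and incubated overnight. Test compound was applied at 0.001–1000 μmol/L in quadruplicate for 72 h at 37 °C. MTT (1 mg/mL) was added for 3 h, and formazan was dissolved in DMSO. A490 (650 nm reference) was blank-subtracted and growth expressed as % of untreated control.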

The conditions of data set [2]: cited from earlier work.
The test system of data set [3] is RG2 cells. Put plainly: In vitro cell uptake of radiolabeled nucleosides in non-transduced control cells. The format is cell-based, Rat. Particulars: 2 h incubation, % of total radioactivity per 10^6 cells, wild-type RG2 cells.
A further data set deals with RG2TK+ cells. Put plainly: In vitro cell uptake of radiolabeled nucleosides in HSV1-tk expressing cells. The format is cell-based, Rat. The conditions noted are these: 2 h incubation, % of total radioactivity per 10^6 cells.
The conditions of data set [4]: normal mice; cited from earlier work.

Turning to `O=c1[nH]c(=O)n([C@@H]2O[C@H](CO)[C@@H](O)[C@@H]2F)cc1I` [FIAU], the “Cytotoxicity to RG2 cells (in words)” value with RG2 cells [1] was “moderately toxic to RG2 cells”. In addition, the “Diffusion across the intact BBB” value in data set [2] is given as “does not diffuse across the intact BBB”. In the case of `Nc1nc(O)c2ncn(COC(CO)CO)c2n1` [GCV, ganciclovir], the “Cytotoxicity to RG2 cells (in words)” value with RG2 cells [1] was “not active against RG2 cells”. For `O=c1[nH]c(=O)n([C@@H]2O[C@H](CO)[C@@H](O)[C@@H]2F)cc1CCCC[18F]` [[^18F]FFBuAU], the “% Uptake per 10^6 Cells, RG2” value in the data set on RG2 cells [3] was 0.66 % per 10^6 cells. On the same count and under the same terms, then `O=c1[nH]c(=O)n([C@H]2C[C@H](O)[C@@H](CO)O2)cc1CCCCC[18F]` [[^18F]FPeDU], with 0.23 % per 10^6 cells.

`O=c1[nH]c(=O)n([C@H]2C[C@H](O)[C@@H](CO)O2)cc1CCC[18F]` [[^18F]FPrDU]: the “% Uptake per 10^6 Cells, RG2TK+” value in the data set with RG2TK+ cells was found to be 8.4 % per 10^6 cells. As for `O=c1[nH]c(=O)n([C@@H]2O[C@H](CO)[C@@H](O)[C@@H]2F)cc1/C=C/[123I]` [[^123I]IVFAU], the Brain uptake result in data set [4] is given as “very low brain uptake”. As for `O=c1[nH]c(=O)n([C@@H]2O[C@H](CO)[C@@H](O)[C@H]2F)cc1/C=C/[123I]` [[^123I]IVFRU], in data set [4], the Brain uptake entry is “very low brain uptake”.

`O=c1[nH]c(=O)n([C@@H]2O[C@H](CO)[C@@H](O)[C@@H]2F)cc1[125I]` [[^125I]FIAU, 2′-fluoro-2′-deoxy-5-[^125I]iodo-1-β-D-arabinofuranosyluracil]: in the data set on RG2TK+ cells, the “% Uptake per 10^6 Cells, RG2TK+” value was 29.4 % per 10^6 cells. Further, the “% Uptake per 10^6 Cells, RG2” value with RG2 cells [3] was found to be 3.44 % per 10^6 cells.
